The target of data set [1] is T1, Gastrin/cholecystokinin type B receptor (Mus musculus, UniProt P56481).
T1 sequence (P56481 whole entry): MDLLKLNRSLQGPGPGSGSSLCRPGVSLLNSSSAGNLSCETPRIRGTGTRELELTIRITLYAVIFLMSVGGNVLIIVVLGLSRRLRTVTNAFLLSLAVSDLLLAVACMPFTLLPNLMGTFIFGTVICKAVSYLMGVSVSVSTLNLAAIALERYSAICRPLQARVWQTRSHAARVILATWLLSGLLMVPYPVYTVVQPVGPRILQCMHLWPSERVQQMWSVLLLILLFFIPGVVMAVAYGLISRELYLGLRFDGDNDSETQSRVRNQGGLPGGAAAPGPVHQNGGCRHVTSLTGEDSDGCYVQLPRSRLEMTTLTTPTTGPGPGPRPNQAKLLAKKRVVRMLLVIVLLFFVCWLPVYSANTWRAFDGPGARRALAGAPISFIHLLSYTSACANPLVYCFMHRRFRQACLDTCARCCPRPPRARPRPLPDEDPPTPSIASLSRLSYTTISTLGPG
Briefly: Inhibition of 20 pM [125I]BH-CCK-8S binding to mouse cortical membrane Cholecystokinin 2 receptor. The method, boiled down: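 Competition binding in mouse cortical membrane homogenates against 20 pM [125I]BH-CCK-8S tracer; pKi ± SEM from at least three separate experiments.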

Data set [2] has as its target T2, Cholecystokinin receptor type A (Cavia porcellus, UniProt Q63931).
T2 sequence (Q63931 whole entry): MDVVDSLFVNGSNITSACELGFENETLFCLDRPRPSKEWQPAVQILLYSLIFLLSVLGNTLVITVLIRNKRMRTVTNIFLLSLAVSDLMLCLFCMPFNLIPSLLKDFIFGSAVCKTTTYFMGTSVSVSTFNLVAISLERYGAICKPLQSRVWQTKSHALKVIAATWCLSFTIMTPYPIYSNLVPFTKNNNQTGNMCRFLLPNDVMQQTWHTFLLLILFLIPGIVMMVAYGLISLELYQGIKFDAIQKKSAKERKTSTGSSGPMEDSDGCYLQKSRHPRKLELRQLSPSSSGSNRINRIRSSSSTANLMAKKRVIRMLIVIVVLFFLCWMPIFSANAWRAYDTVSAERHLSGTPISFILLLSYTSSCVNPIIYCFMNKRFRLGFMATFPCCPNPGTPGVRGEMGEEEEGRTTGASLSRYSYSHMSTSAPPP
Briefly: Inhibition of 20 pM [125I]BH-CCK-8S binding to guinea pig pancreas membrane Cholecystokinin 1 receptor. The method, boiled down:
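Competition binding in guinea pig pancreas cell homogenates against 20 pM [125I]BH-CCK-8S; pKi ± SEM derived from at least three separate experiments.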

The target of data set [3] is T3, Gastrin/cholecystokinin type B receptor (Mus musculus) (UniProt P56481).
T3 sequence (whole entry): T1 sequence (P56481 whole entry)
Briefly: Loss of Cholecystokinin 2 receptor activity relative to parent compound. It counts as functional.

A short description of data set [4]: Log D value was measured in octanol/buffer (pH 7.5). It counts as physicochemical. The method, boiled down: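 Partition between octanol and buffer at pH 7.5.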
A short description of data set [5]: Percent material excreted unchanged was detected in the bile by i.v. administration (10 uM/Kg) to anesthetized rat. It counts as ADME. The settings on record: iv, read-out: Activity. The method, boiled down:
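Anesthetized rats dosed iv bolus at 10 μmol/kg; bile duct cannulated, bile collected in 15 min intervals over 150 min total; unchanged compound measured by HPLC, reported as percent excreted.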

A short description of data set [6]: Percent material excreted unchanged was detected in the bile by i.v. administration (1 or 10 uM/Kg) to anesthetized rat. Type of data set: ADME. The note with it: iv, read-out: Activity. The method, boiled down:
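Anesthetized rats, iv bolus at 1 or 10 μmol/kg; bile duct cannulated, bile collected in 15 min intervals over 150 min total; unchanged compound in bile quantified by HPLC, expressed as percent of dose. Compounds given as bis(N-methyl-D-glucamine) salts.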

Molecules are shown by their SMILES.

Take `O=C(O)CCNC(=O)c1cc(-c2ccccc2)[nH]c1CC12CC3CC(CC(C3)C1)C2`: the Ki in data set [1] was 3160 nM; in data set [2] it was 10000 nM.

Turning to `CN(C(=O)c1cc2[nH]cnc2cc1C(=O)NCC12CC3CC(CC(C3)C1)C2)[C@@H](Cc1ccccc1)C(=O)Nc1cc(C(=O)O)cc(C(=O)O)c1`, the Ki in data set [1] was 25.1 nM. In addition, the Activity in data set [3] is 0.7.

Consider `O=C(O)c1cc(NC(=O)c2cc(-c3ccccc3)[nH]c2CCC23CC4CC(CC(C4)C2)C3)cc(C(=O)O)c1`, for which the Ki was 200 nM in data set [1] and 5010 nM in data set [2].

In data set [1], `CNC[C@H](O)[C@@H](O)[C@H](O)[C@H](O)CO.O=C(O)c1cccc(NC(=O)c2[nH]c(-c3ccc4ccccc4c3)nc2CC2CCCCCC2)c1` showed a Ki of 794 nM. For the same molecule, the logD in data set [4] was 2.8. Besides, in data set [5], the dose excreted amounted to 5%.

For the molecule `O=C(O)c1cc(NC(=O)c2[nH]c(-c3ccccc3)nc2CC23CC4CC(CC(C4)C2)C3)cc(C(=O)O)c1`, the Ki in data set [1] was 158 nM; in data set [2], 3160 nM.

In the case of `O=C(O)c1cc(NC(=O)c2[nH]c(-c3ccc4[nH]ccc4c3)nc2CC2CCCCCC2)cc(C(=O)O)c1`, the Ki was 1000 nM in data set [1] and 5010 nM in data set [2].

For `CNC[C@H](O)[C@@H](O)[C@H](O)[C@H](O)CO.O=C(O)c1cccc(NC(=O)[C@H](Cc2ccccc2)NC(=O)c2cc3[nH]cnc3cc2C(=O)NCC23CC4CC(CC(C4)C2)C3)c1`, the Ki in data set [1] was 398 nM; in data set [2], 5010 nM. The dose excreted in data set [6] amounted to 39%. This molecule displayed a logD in data set [4] of 1.1.

With `O=C(O)c1cc(NC(=O)c2cc(-c3ccccc3)[nH]c2CC23CC4CC(CC(C4)C2)C3)cc(C(=O)O)c1`, the Ki in data set [1] was 126 nM; in data set [2], 7940 nM.

`CNC[C@H](O)[C@@H](O)[C@H](O)[C@H](O)CO.O=C(O)c1cc(NC(=O)c2[nH]c(-c3ccc4ccccc4c3)nc2CC2CCCCCC2)cc(C(=O)O)c1` had an inhibitory constant (Ki) in data set [2] of 3160 nM. Also, the logD in data set [4] came out at 0.7. In addition, in data set [5], the dose excreted is 53%.

Consider `O=C(O)c1cc(NC(=O)[C@H](Cc2ccccc2)NC(=O)c2cc3cc[nH]c3cc2C(=O)NCC23CC4CC(CC(C4)C2)C3)cc(C(=O)O)c1`, for which the Ki in data set [1] is 1 nM; in data set [2], 3980 nM.

In turn, `O=C(O)c1cc(NC(=O)[C@H](Cc2ccccc2)NC(=O)c2ccccc2C(=O)NCC23CC4CC(CC(C4)C2)C3)cc(C(=O)O)c1` gave an inhibition constant Ki in data set [1] of 31.6 nM.

Consider `CN(C(=O)[C@H](Cc1ccccc1)NC(=O)c1cc2[nH]cnc2cc1C(=O)NCC12CC3CC(CC(C3)C1)C2)c1cc(C(=O)O)cc(C(=O)O)c1`, for which the Ki in data set [2] is 3980 nM. In addition, the Activity in data set [3] stood at 2.

Regarding `CNC[C@H](O)[C@@H](O)[C@H](O)[C@H](O)CO.O=C(O)c1cccc(NC(=O)c2cc(-c3ccc4ccccc4c3)[nH]c2CC2CCCCCC2)c1`, the inhibitory constant (Ki) in data set [1] was 1260 nM; in data set [2], 3980 nM. The logD in data set [4] was found to be 2.9. The dose excreted in data set [5] came to 6%.

For the molecule `O=C(O)c1cc(NC(=O)c2[nH]c(-c3ccccc3)nc2CCC23CC4CC(CC(C4)C2)C3)cc(C(=O)O)c1`, the Ki was 631 nM in data set [1] and 6310 nM in data set [2].

Regarding `CNC[C@H](O)[C@@H](O)[C@H](O)[C@H](O)CO.O=C(NCC12CC3CC(CC(C3)C1)C2)c1cc2nc[nH]c2cc1C(=O)N[C@@H](Cc1ccccc1)C(=O)Nc1cc(CO)cc(CO)c1`, affinity in data set [2] was put at a Ki of 3980 nM. Also, the dose excreted in data set [6] came to 22%. For the same molecule, in data set [4], the logD worked out at 3.7.

Molecule `O=C(O)c1cc(NC(=O)[C@H](Cc2ccccc2)NC(=O)C2C3c4ccccc4C(c4ccccc43)C2C(=O)NCC23CC4CC(CC(C4)C2)C3)cc(C(=O)O)c1` (some centres not stated) showed a Ki in data set [2] of 2000 nM.

On to `CNC[C@H](O)[C@@H](O)[C@H](O)[C@H](O)CO.O=C(O)c1cc(NC(=O)c2cc(-c3ccc4ccccc4c3)[nH]c2CC2CCCCCC2)cc(C(=O)O)c1`, for which the Ki was 200 nM in data set [1] and 2510 nM in data set [2]. The logD in data set [4] worked out at 1.4. In data set [5], the dose excreted is 59%.

Turning to `O=C(O)c1cc(NC(=O)c2cc(-c3ccccc3)[nH]c2CC2CCCCCC2)cc(C(=O)O)c1`, the Ki in data set [1] was 251 nM; in data set [2], 7940 nM.

Consider `O=C(O)c1cc(NC(=O)c2[nH]c(-c3ccccc3)nc2CC2CCCCCC2)cc(C(=O)O)c1`, for which, in data set [2], the Ki is 7940 nM.

For the molecule `CNC[C@H](O)[C@@H](O)[C@H](O)[C@H](O)CO.O=C(Nc1cc(CO)cc(CO)c1)c1[nH]c(-c2ccc3ccccc3c2)nc1CC1CCCCCC1`, the results for the Ki in data set [1] and in data set [2] were 3980 nM and 3160 nM, respectively. This molecule yielded a logD in data set [4] of over 4. The dose excreted in data set [5] was determined as 1%.

For the molecule `CNC[C@H](O)[C@@H](O)[C@H](O)[C@H](O)CO.O=C(O)c1cc(NC(=O)[C@H](Cc2ccccc2)NC(=O)c2cc3[nH]cnc3cc2C(=O)NCC23CC4CC(CC(C4)C2)C3)cc(C(=O)O)c1`, the Ki in data set [1] is 5.01 nM; in data set [2], 1580 nM. Further, the dose excreted in data set [6] is 45%. In data set [4], the logD is -2.3.

By Ki is commonly meant a measure of affinity in units of concentration, obtained from inhibition or displacement. High values mean weaker binding, low ones tighter binding. Usually logD stands for the decadic logarithm of the distribution of all forms, ionised or not, between an organic phase and buffer at a given pH. A lower logD goes with lower lipophilicity.
